Source: ChEMBL document CHEMBL4014315 (J Med Chem, 2017)

How the values were obtained:
[1] = molecular target: T1, Broad substrate specificity ATP-binding cassette transporter ABCG2 (Homo sapiens, UniProt Q9UNQ0); experiment: Inhibition of recombinant human GFP-fused ABCG2 expressed in MDCK2 cells assessed as reduction in Hoechst 33342 efflux preincubated for 30 mins followed by Hoechst 33342 addition measured immediately at 60 sec time interval for 120 mins by fluorescence assay; type: cell-based
T1 sequence (Q9UNQ0 whole entry): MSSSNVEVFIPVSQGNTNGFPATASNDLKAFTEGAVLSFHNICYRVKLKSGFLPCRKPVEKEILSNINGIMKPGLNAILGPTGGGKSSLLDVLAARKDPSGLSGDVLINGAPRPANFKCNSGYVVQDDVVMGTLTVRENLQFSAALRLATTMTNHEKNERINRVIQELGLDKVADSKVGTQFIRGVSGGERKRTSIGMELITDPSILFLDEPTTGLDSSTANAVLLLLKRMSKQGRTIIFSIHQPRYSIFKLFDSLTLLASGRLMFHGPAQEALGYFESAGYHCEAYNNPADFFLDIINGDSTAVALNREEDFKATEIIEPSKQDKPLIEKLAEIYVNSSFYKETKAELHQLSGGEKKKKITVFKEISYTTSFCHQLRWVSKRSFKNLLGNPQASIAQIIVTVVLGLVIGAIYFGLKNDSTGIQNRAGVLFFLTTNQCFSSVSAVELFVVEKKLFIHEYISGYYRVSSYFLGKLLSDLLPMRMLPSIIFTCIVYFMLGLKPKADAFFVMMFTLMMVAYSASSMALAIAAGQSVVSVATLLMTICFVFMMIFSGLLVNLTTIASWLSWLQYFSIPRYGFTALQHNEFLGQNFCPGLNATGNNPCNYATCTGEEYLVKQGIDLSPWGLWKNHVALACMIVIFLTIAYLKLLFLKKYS
In short: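 Hoechst 33342 accumulation assay: the dye is an ABCG2 substrate whose fluorescence rises when bound to DNA or embedded in membrane. Intracellular accumulation serves as the read-out of transporter inhibition.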

ABCG2 [2] = molecular target: T2, ABCG2 (Homo sapiens, UniProt Q9UNQ0); experiment: Inhibition of recombinant human GFP-fused ABCG2 expressed in MDCK2 cells assessed as reduction in Hoechst 33342 efflux at […] preincubated for 30 mins followed by Hoechst 33342 addition measured immediately at 60 sec time interval for 120 mins by fluorescence assay relative to Ko143; type: cell-based; conditions: MDCK2 cells expressing recombinant GFP-fused human ABCG2, probe Hoechst 33342, read-out: Imax
T2 sequence (Q9UNQ0 whole entry): T1 sequence (Q9UNQ0 whole entry)

[3] = Cytotoxicity against ABCG2 over-expressing MDCK2 cells assessed as cell growth inhibition after 72 hrs by MTT assay; type: ADME, cell-based, Canis lupus familiaris, MDCK-II; conditions: dog
[4] = Cytotoxicity against MDCK2 cells assessed as cell growth inhibition after 72 hrs by MTT assay; type: cell-based, Canis lupus familiaris, MDCK-II; conditions: dog
[5] = Therapeutic index, ratio of GI50 for ABCG2 over-expressing MDCK2 cells to IC50 for recombinant human GFP-fused ABCG2 expressed in MDCK2 cells; type: cell-based
[6] = molecular target: T1, Broad substrate specificity ATP-binding cassette transporter ABCG2; experiment: Activation of ABCG2 (unknown origin) ATPase activity expressed in baculovirus infected high five cell membranes by ascorbic acid/ammonia molybdate reaction-based colorimetric analysis
In short: (§1)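 Colorimetric ATPase assay of ABCG2 membranes; activity expressed relative to control. Where data were biphasic, a combined increasing plus decreasing logistic equation with the Hill coefficient fixed at one was fitted, giving an activating and an inactivating K.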

ABCG2 [7] = molecular target: T2, ABCG2; experiment: Activation of ABCG2 (unknown origin) ATPase activity expressed in baculovirus infected high five cell membranes assessed as protein Vmax by ascorbic acid/ammonia molybdate reaction-based colorimetric analysis relative to basal control; conditions: read-out: Vmax; in short: as §1
MDCK-II = experiment: Cytotoxicity against ABCG2 over-expressing MDCK2 cells assessed as effect on cell proliferation at low concentration after 72 hrs in absence of DMSO and presence of 1% methanol by MTT assay; type: ADME, cell-based, Canis lupus familiaris; conditions: dog
In short: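 Modified MTT viability assay in ABCG2-overexpressing MDCK II cells, run without DMSO and with a constant 1% methanol.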

[8] = molecular target: ATP-dependent translocase ABCB1 (Homo sapiens, UniProt P08183); experiment: Inhibition of ABCB1 in human A2780adr cells assessed as reduction in calcein AM levels preincubated for 30 mins followed by calcein AM addition measured immediately at 60 sec time interval for 60 mins by fluorescence assay; type: cell-based
Sequence of ATP-dependent translocase ABCB1 (P08183 whole entry): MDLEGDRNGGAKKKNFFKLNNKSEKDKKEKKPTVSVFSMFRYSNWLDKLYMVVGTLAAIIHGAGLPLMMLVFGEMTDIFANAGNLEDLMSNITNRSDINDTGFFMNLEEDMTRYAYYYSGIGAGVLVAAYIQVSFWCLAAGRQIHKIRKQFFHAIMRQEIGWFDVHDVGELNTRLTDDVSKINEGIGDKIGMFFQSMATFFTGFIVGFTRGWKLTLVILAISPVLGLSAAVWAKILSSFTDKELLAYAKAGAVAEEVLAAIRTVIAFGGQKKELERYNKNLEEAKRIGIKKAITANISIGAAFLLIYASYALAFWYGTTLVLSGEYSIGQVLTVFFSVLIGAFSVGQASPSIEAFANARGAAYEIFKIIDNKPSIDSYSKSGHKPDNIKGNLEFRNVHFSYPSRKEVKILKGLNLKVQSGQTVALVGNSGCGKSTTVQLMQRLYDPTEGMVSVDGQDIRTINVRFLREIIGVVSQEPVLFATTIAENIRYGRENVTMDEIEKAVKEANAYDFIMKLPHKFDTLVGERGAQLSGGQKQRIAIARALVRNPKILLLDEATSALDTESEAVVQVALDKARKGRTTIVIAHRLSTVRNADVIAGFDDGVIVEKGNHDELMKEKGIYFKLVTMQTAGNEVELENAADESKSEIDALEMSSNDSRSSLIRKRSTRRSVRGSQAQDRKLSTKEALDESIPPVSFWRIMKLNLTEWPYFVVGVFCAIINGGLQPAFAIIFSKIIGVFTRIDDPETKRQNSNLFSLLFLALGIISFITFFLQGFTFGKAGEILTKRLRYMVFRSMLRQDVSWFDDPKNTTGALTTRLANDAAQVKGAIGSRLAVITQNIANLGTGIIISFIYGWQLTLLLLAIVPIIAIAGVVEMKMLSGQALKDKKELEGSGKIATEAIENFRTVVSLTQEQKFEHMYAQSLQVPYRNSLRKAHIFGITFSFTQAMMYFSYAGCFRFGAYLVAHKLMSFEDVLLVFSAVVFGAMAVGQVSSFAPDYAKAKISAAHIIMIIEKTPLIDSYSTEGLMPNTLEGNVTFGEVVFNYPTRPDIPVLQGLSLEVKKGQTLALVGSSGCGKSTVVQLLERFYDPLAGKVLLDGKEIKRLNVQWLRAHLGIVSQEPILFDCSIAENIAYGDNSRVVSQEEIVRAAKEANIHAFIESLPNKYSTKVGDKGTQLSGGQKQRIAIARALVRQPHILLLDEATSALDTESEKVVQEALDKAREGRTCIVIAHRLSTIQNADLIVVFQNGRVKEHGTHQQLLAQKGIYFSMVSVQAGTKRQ
In short: (§2)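 Calcein AM assay in A2780adr cells (ABCB1 overexpressing) and H69AR cells (ABCC1 overexpressing). Compounds were screened at 10 µM, with inhibition relative to cyclosporine A as the total-inhibition control.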

ABCB1 = ABCB1 (Homo sapiens, UniProt P08183); experiment: Inhibition of ABCB1 in human A2780adr cells assessed as reduction in calcein AM levels at 10 uM preincubated for 30 mins followed by calcein AM addition measured immediately at 60 sec time interval for 60 mins by fluorescence assay relative to Cyclosporine A; type: cell-based; conditions: probe calcein AM; in short: as §2
Sequence of ABCB1 (P08183 whole entry): as above

Row | IC50 [1] [µM] | Emax at 2 h (ABCG2 [2]) [%] | EC50 ([6]; read-out: EC50) [µM] | Emax (ABCG2 [7]) [%] | IC50 [8] [µM] | inhibition at 1 h, 10 µM (ABCB1) [%] | EC50 [6] | SMILES | GI50 at 72 h [3] [µM] | GI50 at 72 h [4] [µM] | TI [5] | Activity (MDCK-II)
1 | 0.362 | 80 to 110 | – | – | – | – | – | COC(=O)c1cccc(Nc2nc(-c3cccnc3)nc3ccccc23)c1 | – | – | – | –
2 | 0.134 | 80 to 110 | 0.016 | 178 | – | – | – | N#Cc1cccc(Nc2nc(-c3ccncc3)nc3ccccc23)c1 | 88.1 | 112 | 657 | Non-Toxic
3 | 0.156 | 80 to 110 | 0.058 | 140 | – | – | – | Fc1cccc(Nc2nc(-c3cccnc3)nc3ccccc23)c1 | 46.8 | 100 | 300 | –
4 | 1.63 | 80 to 110 | – | – | 12.7 | > 25 | – | COc1cccc(Nc2nc(-c3ccccn3)nc3ccccc23)c1 | – | – | – | –
5 | 1.07 | 80 to 110 | – | – | – | – | – | Oc1cccc(Nc2nc(-c3ccncc3)nc3ccccc23)c1 | 9.22 | 12.4 | 8.62 | –
6 | 0.117 | 80 to 110 | 0.004 | 185 | – | – | – | O=[N+]([O-])c1cccc(Nc2nc(-c3ccncc3)nc3ccccc23)c1 | – | – | – | –
7 | 0.545 | 80 to 110 | 0.01 | 150 | 2.08 | > 25 | – | COc1ccc(Nc2nc(-c3ccncc3)nc3ccccc23)cc1OC | – | – | – | –
8 | 9.64 | 80 to 110 | – | – | 3.67 | > 25 | – | O=C(O)c1ccc(Nc2nc(-c3ccncc3)nc3ccccc23)cc1 | – | – | – | –
9 | 0.299 | 80 to 110 | 1.54 | 40 | 0.334 | > 25 | – | CC(C)(C)OC(=O)c1cccc(Nc2nc(-c3ccncc3)nc3ccccc23)c1 | – | – | – | –
10 | 60 | 80 to 110 | – | – | – | – | – | O=C(O)c1cccc(Nc2nc(-c3ccncc3)nc3ccccc23)c1 | – | – | – | –
11 | 0.405 | 80 to 110 | – | – | 6.37 | > 25 | – | COC(=O)c1cccc(Nc2nc(-c3ccncc3)nc3ccccc23)c1 | – | – | – | –
12 | 0.146 | 80 to 110 | – | – | 2.78 | > 25 | – | COc1ccc(Nc2nc(-c3ccncc3)nc3ccccc23)cc1C(F)(F)F | 2.88 | 2.46 | 19.7 | –
13 | 0.921 | 80 to 110 | – | – | – | – | – | OCc1cccc(Nc2nc(-c3ccncc3)nc3ccccc23)c1 | – | – | – | –
14 | 4.26 | 80 to 110 | – | – | – | – | – | Oc1ccc(Nc2nc(-c3ccncc3)nc3ccccc23)cc1 | 55 | 120 | 12.9 | –
15 | 1.02 | 80 to 110 | 0.05 | 137 | 4.78 | > 25 | – | COc1cccc(Nc2nc(-c3cccnc3)nc3ccccc23)c1 | – | – | – | –

The remaining lines, values behind:

Row | SMILES | IC50 [1] [µM] | Emax at 2 h (ABCG2 [2]) [%] | EC50 ([6]; read-out: EC50) [µM] | Emax (ABCG2 [7]) [%] | IC50 [8] [µM] | inhibition at 1 h, 10 µM (ABCB1) [%] | EC50 [6] | GI50 at 72 h [3] [µM] | GI50 at 72 h [4] [µM] | TI [5] | Activity (MDCK-II)
16 | O=[N+]([O-])c1cc(Nc2nc(-c3cccnc3)nc3ccccc23)ccc1O | 0.245 | 80 to 110 | 0.007 | 151 | – | – | – | – | – | – | –
17 | OCc1cccc(Nc2nc(-c3cccnc3)nc3ccccc23)c1 | 0.81 | 80 to 110 | – | – | – | – | – | – | – | – | –
18 | O=[N+]([O-])c1cccc(Nc2nc(-c3cccnc3)nc3ccccc23)c1 | 0.105 | 80 to 110 | 0.021 | 154 | – | – | – | 70.8 | 64.6 | 615 | –
19 | N#Cc1cccc(Nc2nc(-c3ccccc3)nc3ccccc23)c1 | – | – | 0.015 | 145 | – | – | – | 10.4 | 14.2 | 146 | –
20 | CN(C)c1cccc(Nc2nc(-c3cccnc3)nc3ccccc23)c1 | 1.2 | 80 to 110 | – | – | – | – | – | 10 | 14.1 | 8.33 | –
21 | O=[N+]([O-])c1cc(Nc2nc(-c3ccccc3)nc3ccccc23)ccc1O | 0.0811 | 80 to 110 | 0.02 | 135 | – | – | – | – | – | 647 | –
22 | c1ccc(Nc2nc(-c3ccccc3)nc3ccccc23)cc1 | 0.882 | 80 to 110 | – | – | – | – | – | 26.6 | 26 | 30.1 | –
23 | COc1cccc(Nc2cc(C)nc(-c3ccncc3)n2)c1 | 0.271 | 80 to 110 | 0.082 | 144 | – | – | – | – | – | – | –
24 | COc1ccc(Nc2nc(-c3ccccn3)nc3ccccc23)cc1OC | 1.06 | 80 to 110 | 0.079 | 152 | 6.3 | > 25 | – | – | – | – | –
25 | COc1ccc(Nc2cc(C)nc(-c3ccncc3)n2)cc1 | 0.874 | 80 to 110 | 0.085 | 146 | – | – | – | – | – | – | –
26 | Oc1ccc(Nc2nc(-c3ccccc3)nc3ccccc23)cc1 | 0.211 | 80 to 110 | – | – | – | – | – | 14.6 | 22.6 | 69.2 | –
27 | Cc1cc(Nc2cccc(C#N)c2)nc(-c2ccncc2)n1 | 0.132 | 80 to 110 | 0.022 | 133 | – | – | – | 6.92 | 9.33 | 52.4 | –
28 | N#Cc1cccc(Nc2nc(-c3ccccn3)nc3ccccc23)c1 | 0.507 | 80 to 110 | 1.53 | 115 | – | – | – | – | – | – | –
29 | Fc1cccc(Nc2nc(-c3ccccc3)nc3ccccc23)c1 | 0.363 | 80 to 110 | 0.131 | 142 | – | – | – | 18 | – | 49.6 | –
30 | O=S(=O)(F)c1cccc(Nc2nc(-c3ccncc3)nc3ccccc23)c1 | 1.38 | 80 to 110 | – | – | – | – | – | – | – | – | –
31 | N#Cc1ccc(Nc2nc(-c3cccnc3)nc3ccccc23)cc1 | 0.166 | 80 to 110 | 0.004 | 137 | – | – | – | 79.4 | 104 | 241 | –
32 | Cc1cc(Nc2ccccc2)nc(-c2ccccc2)n1 | 0.648 | 80 to 110 | – | 100 | – | – | Not Active | 107 | 136 | 165 | –
33 | O=[N+]([O-])c1cccc(Nc2nc(-c3ccccn3)nc3ccccc23)c1 | 0.376 | 80 to 110 | 0.676 | 119 | – | – | – | – | – | – | –
34 | Cc1cc(Nc2cccc(C#N)c2)nc(-c2ccccc2)n1 | 0.122 | 80 to 110 | 2.08 | 134 | – | – | – | – | – | – | –
35 | Cc1cc(Nc2ccc(C#N)cc2)nc(-c2ccccc2)n1 | 0.128 | 80 to 110 | 2.46 | 140 | – | – | – | 17.8 | 28.4 | 139 | –
36 | COc1ccc(Nc2nc(-c3cccnc3)nc3ccccc23)cc1OC | 0.753 | 80 to 110 | – | – | 3.11 | > 25 | – | – | – | – | –
37 | N#Cc1ccc(Nc2nc(-c3ccccc3)nc3ccccc23)cc1 | 0.0714 | 80 to 110 | – | – | – | – | – | – | – | – | –
